# Measured values collected from several papers.
# Protocols differ between the studies behind these lines.
# Target: Serine/threonine-protein kinase N1 (PKN1, Homo sapiens, UniProt Q16512)
SMILES,assay,conditions,endpoint,result
CS(=O)(=O)N1CCCC(NC(=O)[C@H](CCC2CCCCC2)NC(=O)c2ccc(CNc3ncnc4c3nnn4-c3ccccc3)cc2)C1 (stereo partly drawn),"cell-free assay, competition with immobilised ligand",0.1 µM,remaining binding,98%
CCCS(=O)(=O)Nc1ccc(F)c(C(=O)c2c[nH]c3ncc(-c4ccc(Cl)cc4)cc23)c1F,"enzyme activity, inhibitor",1 µM,inhibition,< 10%
CO[C@@H](C)Cn1c(=O)n(C)c2cnc3ccc(-c4cncc(C(C)(C)O)c4)cc3c21,"enzyme activity, inhibitor",1 µM,activity vs control,94%
O=C1NC(=O)c2cc(Nc3ccc(F)cc3)c(Nc3ccc(F)cc3)cc21,cell-free assay,0.5 µM,remaining signal,97.7%
CC/C(=N\NC(=O)NCc1cccc(O)c1)c1ccc(O)c(C)c1O,"enzyme activity, inhibitor",0.1 µM,inhibition,29.1%
CCN1CCC2(CC1)NC(=O)c1c(c3ccc(Cl)c(Cl)c3n1C)C2C#N (racemic),"thermal stability, DSF",10 µM,ΔTm,1 °C
CNC(=O)Nc1ccc2c(c1)CC[C@@]21OC(=O)N(CC(=O)N(Cc2ccc(F)cc2)[C@@H](C)C(F)(F)F)C1=O,"cell-free assay, competition with immobilised ligand",1 µM,remaining binding,85%
O=c1c(O)c(-c2ccc(O)c(O)c2)oc2cc(O)cc(O)c12,"enzyme activity, inhibitor",1 µM,activity vs control,69%
Cn1c2c(c3ccc(Cl)c(Cl)c31)C(C#N)C1(CCCC1)NC2=O (stereo not drawn),"thermal stability, DSF",10 µM,ΔTm,-0.5 °C
COc1cc2ncnc(Nc3ccc(Oc4ccccc4)c(C)c3C)c2cc1OC,"enzyme activity, inhibitor",1 µM,inhibition,4%
c1ccc(CNc2nc(N3CCOc4ccccc43)nc3c2CCCC3)cc1,"target engagement in cells, inhibitor, chemoproteomics",20 mM,inhibition,1.6%
O=S(=O)(c1cccc2cnccc12)N1CCCNCC1,cell-free assay,0.5 µM,remaining signal,40.5%
CN(C(=O)c1ccccc1)c1cc(N(C)c2ccc3c(c2)CCc2ccc(C(=O)NCCN4CCOCC4)cc2C3=O)ccc1F,"cell-free assay, competition with immobilised ligand",1 µM,remaining binding,100%
COc1cccc2c(NCc3ccccc3)nc(-n3c(N)nc4ccccc43)nc12,"target engagement in cells, inhibitor, chemoproteomics",20 mM,inhibition,0.9%
CC(C)(C)c1nc2c(s1)c1nc(N)ncc1c1ccc(NS(=O)(=O)c3c(F)cccc3F)c(F)c12,"enzyme activity, inhibitor, radiometric",1 µM,remaining activity,102%
Oc1ccc(-c2nc(-c3ccncc3)c(-c3ccc(F)cc3)[nH]2)cc1,cell-free assay,0.5 µM,remaining signal,78.9%
CN(C)C1CCN(CC#Cc2nn(C3CCCC3)c3nc(NCc4ccccc4)ncc23)C1 (stereo not drawn),"enzyme activity, inhibitor, FRET",0.1 µM,inhibition,-1%
Cc1cc(F)c(Nc2ncnc3cc(OCc4ccccc4)ccc23)cc1O.Cl,"enzyme activity, inhibitor",1 µM,activity vs control,89%
Cc1c[nH]c2nccc(Oc3c(F)cc(Nc4cc(Cl)nc(N)n4)cc3F)c12,"cell-free assay, competition with immobilised ligand",0.1 µM,remaining binding,72%
COc1cc2ncnc(Nc3ccc(F)c(Cl)c3)c2cc1OCCCN1CCOCC1,cell-free assay,0.5 µM,remaining signal,105%
COc1ncc(Nc2ncc([C@@H](C)N3CCN(S(C)(=O)=O)CC3)cc2-c2nc(C)nc(N)n2)cc1F,"enzyme activity, inhibitor",1 µM,activity vs control,94%
Cn1c2c(Cl)c(Cl)ccc2c2cc[nH]c(=O)c21,"thermal stability, DSF",10 µM,ΔTm,0.9 °C
O=C1Nc2ccc(Cl)cc2C1=Cc1cc(Cl)c(O)c(Cl)c1,cell-free assay,0.5 µM,remaining signal,93%
Cn1cncc1C1=CN(c2ncnc3[nH]cnc23)CCS1,"enzyme activity, inhibitor, radiometric",2 µM,inhibition,87.7%
C[C@H](c1cccc(C#N)c1)n1cc(Cl)cc(C(N)=O)c1=N,"cell-free assay, competition with immobilised ligand",1 µM,remaining binding,65%
C[C@H]1CCN(c2nccc(-c3cnn4ncccc34)n2)C1,binding,1 µM,remaining binding,100%
FC(F)(F)c1ccc2c(c1)nc(-c1cccnc1)n2C1CC1,"cell-free assay, competition with immobilised ligand",1 µM,remaining binding,100%
O=C(Nc1cnn(-c2csc(C(=O)NC3COC3)c2)c1)Nc1ccccc1Cl,"enzyme activity, inhibitor",5 µM,remaining activity,110%
CC[C@@H]1C(=O)N(C)c2cnc(Nc3ccc(C(=O)NC4CCN(C)CC4)cc3OC)nc2N1C1CCCC1,"enzyme activity, inhibitor",1 µM,activity vs control,77%
COc1cc(-c2cc(-c3ccc(N4CCNCC4)cc3)cnc2C)cc(OC)c1OC,"enzyme activity, inhibitor",0.1 µM,inhibition,10%
CS(=O)(=O)NCC[C@H](NC(=O)c1cncc2c1cnn2-c1ccc(F)cc1)c1ccnc(S(C)(=O)=O)c1,"cell-free assay, competition with immobilised ligand",1 µM,remaining binding,100%
CCOc1cc(-c2nncn2C)ccc1Nc1ncc2cc(C)nc(NCC(C)(C)C)c2n1,"enzyme activity, inhibitor, FRET",1 µM,inhibition,< 15%
CC(=O)c1cnc2ccc(-c3cc(Cl)c(O)c(Cl)c3)nc2c1N[C@H]1CC[C@H](CN(C)C)CC1,"enzyme activity, inhibitor",1 µM,activity vs control,0%
Cn1c2c(c3ccc(Cl)c(Cl)c31)C(C#N)C1(CCOCC1)NC2=O (stereo not drawn),"thermal stability, DSF",10 µM,ΔTm,0.2 °C
Cl.Cl.O=C(NCCCNc1nc(Nc2cccc(CN3CCOCC3)c2)ncc1C1CC1)C1CCC1,"enzyme activity, inhibitor",1 µM,activity vs control,52%
O=C(NCc1ncc(C(F)(F)F)cc1Cl)c1ccc2c(c1)C1(CCS(=O)(=O)CC1)[C@@H](C1CC1)N2S(=O)(=O)c1ccc(F)cc1,"cell-free assay, competition with immobilised ligand",1 µM,remaining binding,100%
CS(=O)(=O)Nc1cccc(-c2csc(NC(=O)CSc3nc4nccnc4c(=O)n3CCc3ccccc3)n2)c1,"enzyme activity, inhibitor",10 µM,inhibition,-5%
Nc1cc(N)c(N)cc1N,"enzyme activity, inhibitor",1 µM,activity vs control,72%
Cc1sc(C(=O)NC2COC2)cc1-n1cc(NC(=O)Nc2c(F)cccc2Cl)cn1,"enzyme activity, inhibitor",10 µM,remaining activity,76.8%
